Assays:
[1] = test system: MCF7; assay: Growth inhibition of human MCF7 cells; type: functional
[2] = test system: PC-3; assay: Growth inhibition of human PC3 cells; type: functional
[3] = test system: 786-0; assay: Growth inhibition of human 786-0 cells; type: functional
[4] = test system: OVCAR-5; assay: Growth inhibition of human OVACAR5 cells; type: functional
[5] = test system: UO-31; assay: Growth inhibition of human UO31 cells; type: functional
[6] = test system: T47D; assay: Growth inhibition of human T47D cells; type: functional
[7] = test system: NCI-H23; assay: Growth inhibition of human NCI-H23 cells; type: functional
[8] = test system: CAKI-1; assay: Growth inhibition of human CAKI1 cells; type: functional
[9] = Inhibition of 1,10-phenanthroline-induced HIF1 activation in T47D cells by TK-luciferase assay; type: cell-based; conditions: Homo sapiens
Method in brief: (§1)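 HIF-1 reporter (pHRE-TK-Luc) assays in transfected PC-3 or T47D cells; HIF-1 induced by hypoxia or by the hypoxia mimetic 1,10-phenanthroline (10 μM); compounds at half-log concentrations; luciferase activity measured; IC50 from experiments in triplicate.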

[10] = test system: CCRF-CEM; assay: Growth inhibition of human CCRF-CEM cells; type: functional
[11] = test system: SR; assay: Growth inhibition of human SR cells; type: functional
[12] = test system: HCT-15; assay: Growth inhibition of human HCT15 cells; type: functional
[13] = test system: TK-10; assay: Growth inhibition of human TK10 cells; type: functional
[14] = test system: ACHN; assay: Growth inhibition of human ACHN cells; type: functional
[15] = test system: UACC-257; assay: Growth inhibition of human UACC257 cells; type: functional
[16] = test system: COLO 205; assay: Growth inhibition of human COLO205 cells; type: functional
[17] = test system: SNB-19; assay: Growth inhibition of human SNB19 cells; type: functional
[18] = test system: NCI-H522; assay: Growth inhibition of human NCI-H522 cells; type: functional
[19] = test system: SF-268; assay: Growth inhibition of human SF268 cells; type: functional
[20] = test system: SK-MEL-2; assay: Growth inhibition of human SK-MEL2 cells; type: functional
[21] = test system: Malme-3M; assay: Growth inhibition of human MALME-3M cells; type: functional
[22] = test system: SK-OV-3; assay: Growth inhibition of human SK-OV3 cells; type: functional
[23] = test system: HL-60; assay: Growth inhibition of human HL60 cells; type: functional
[24] = Inhibition of HIF1 activation in PC3 cells by TK-luciferase assay; type: cell-based; conditions: Homo sapiens, PC-3; method in brief: as §1
[25] = test system: EKVX; assay: Growth inhibition of human EKVX cells; type: functional
[26] = test system: OVCAR-8; assay: Growth inhibition of human OVACAR8 cells; type: functional
[27] = test system: KM12; assay: Growth inhibition of human KM12 cells; type: functional
[28] = test system: U-251; assay: Growth inhibition of human U251 cells; type: functional
[29] = test system: IGROV-1; assay: Growth inhibition of human IGROV1 cells; type: functional
[30] = test system: Hs-578T; assay: Growth inhibition of human HS578T cells; type: functional
[31] = test system: SN12C; assay: Growth inhibition of human SN12C cells; type: functional
[32] = test system: M14; assay: Growth inhibition of human M14 cells; type: functional
[33] = test system: HOP-92; assay: Growth inhibition of human HOP92 cells; type: functional
[34] = test system: MDA-MB-231; assay: Growth inhibition of human MDA-MB-231 cells; type: functional
[35] = test system: MDA-MB-435; assay: Growth inhibition of human MDA-MB-435 cells; type: functional
[36] = test system: SF-539; assay: Growth inhibition of human SF539 cells; type: functional
[37] = test system: A549; assay: Growth inhibition of human A549 cells; type: functional
[38] = test system: HT-29; assay: Growth inhibition of human HT29 cells; type: functional
[39] = Growth inhibition of human OVACAR3 cells; type: functional
[40] = test system: SK-MEL-5; assay: Growth inhibition of human SK-MEL5 cells; type: functional
[41] = test system: NCI/ADR-RES; assay: Growth inhibition of human NCI/ADR-RES cells; type: functional
[42] = test system: A498; assay: Growth inhibition of human A498 cells; type: functional
[43] = test system: DU-145; assay: Growth inhibition of human DU145 cells; type: functional
[44] = read-out: Log LC50 (the source's name) (converted)

With `COc1cc(O)cc2cc3oc(C)cc(=O)c3c(O)c12` the GI50 [1] was 31.6 µM, the LC50 [1] was > 100 µM and the TGI ([1]; read-out: Log TGI (converted)) was > 100 µM. For the same compound, the GI50 [2] was 32.4 µM, the LC50 [2] was > 100 µM and the TGI ([2]; read-out: Log TGI (converted)) was > 100 µM. For the same compound, the GI50 [3] was 20 µM, the LC50 [3] was > 100 µM and the TGI ([3]; read-out: Log TGI (converted)) was 50.1 µM. The GI50 [4] was 46.8 µM, the LC50 [4] was > 100 µM and the TGI ([4]; read-out: Log TGI (converted)) was > 100 µM. For the same compound, the GI50 [5] was 5.13 µM, the LC50 [5] was > 100 µM and the TGI ([5]; read-out: Log TGI (converted)) was 37.2 µM. For the same compound, the GI50 [6] was 17.8 µM, the LC50 [6] was > 100 µM and the TGI ([6]; read-out: Log TGI (converted)) was > 100 µM. For the same compound, the GI50 [7] was 24.5 µM, the CC50 [7, 44] was > 100 µM and the TGI ([7]; read-out: Log TGI (converted)) was 83.2 µM. The GI50 [8] was 42.7 µM, the LC50 [8] was > 100 µM and the TGI ([8]; read-out: Log TGI (converted)) was > 100 µM. The IC50 [9] was 0.9 µM, the GI50 [10] was 30.2 µM and the LC50 [10] was > 100 µM. For the same compound, the TGI ([10]; read-out: Log TGI (converted)) was 100 µM, the GI50 [11] was 15.1 µM and the CC50 [11, 44] was > 100 µM. For the same compound, the TGI ([11]; read-out: Log TGI (converted)) was 41.7 µM, the GI50 [12] was 23.4 µM and the CC50 [12, 44] was > 100 µM. For the same compound, the TGI ([12]; read-out: Log TGI (converted)) was 70.8 µM, the GI50 [13] was 20.4 µM and the LC50 [13] was > 100 µM. The TGI ([13]; read-out: Log TGI (converted)) was 61.7 µM, the GI50 [14] was 17 µM and the CC50 [14, 44] was > 100 µM. The TGI ([14]; read-out: Log TGI (converted)) was > 100 µM, the GI50 [15] was 45.7 µM and the LC50 [15] was > 100 µM. For the same compound, the TGI ([15]; read-out: Log TGI (converted)) was > 100 µM, the GI50 [16] was 20.4 µM and the CC50 [16, 44] was > 100 µM. For the same compound, the TGI ([16]; read-out: Log TGI (converted)) was 55 µM, the GI50 [17] was 32.4 µM and the LC50 [17] was > 100 µM. For the same compound, the TGI ([17]; read-out: Log TGI (converted)) was > 100 µM, the GI50 [18] was 2.19 µM and the CC50 [18, 44] was 93.3 µM. The TGI ([18]; read-out: Log TGI (converted)) was 22.9 µM, the GI50 [19] was 30.2 µM and the LC50 [19] was > 100 µM. For the same compound, the TGI ([19]; read-out: Log TGI (converted)) was > 100 µM, the GI50 [20] was 4.9 µM and the LC50 [20] was > 100 µM. The TGI ([20]; read-out: Log TGI (converted)) was 35.5 µM, the GI50 [21] was 35.5 µM and the CC50 [21, 44] was > 100 µM. The TGI ([21]; read-out: Log TGI (converted)) was 95.5 µM, the GI50 [22] was 31.6 µM and the LC50 [22] was > 100 µM. The TGI ([22]; read-out: Log TGI (converted)) was > 100 µM, the GI50 [23] was 20.9 µM and the LC50 [23] was 83.2 µM. The TGI ([23]; read-out: Log TGI (converted)) was 41.7 µM, the IC50 [24] was 3.3 µM and the GI50 [25] was 37.2 µM. The CC50 [25, 44] was > 100 µM, the TGI ([25]; read-out: Log TGI (converted)) was > 100 µM and the GI50 [26] was 27.5 µM. For the same compound, the LC50 [26] was > 100 µM, the TGI ([26]; read-out: Log TGI (converted)) was > 100 µM and the GI50 [27] was 18.6 µM. For the same compound, the CC50 [27, 44] was 85.1 µM, the TGI ([27]; read-out: Log TGI (converted)) was 39.8 µM and the GI50 [28] was 33.1 µM. The LC50 [28] was > 100 µM, the TGI ([28]; read-out: Log TGI (converted)) was > 100 µM and the GI50 [29] was 0.437 µM. The CC50 [29, 44] was > 100 µM, the TGI ([29]; read-out: Log TGI (converted)) was 23.4 µM and the GI50 [30] was 0.589 µM. The LC50 [30] was > 100 µM, the GI50 [31] was 32.4 µM and the LC50 [31] was > 100 µM. The TGI ([31]; read-out: Log TGI (converted)) was > 100 µM, the GI50 [32] was 20 µM and the LC50 (50% lethal concentration) [32] was > 100 µM. The TGI ([32]; read-out: Log TGI (converted)) was 45.7 µM, the GI50 [33] was 30.9 µM and the CC50 [33, 44] was > 100 µM. For the same compound, the TGI ([33]; read-out: Log TGI (converted)) was > 100 µM, the GI50 [34] was 17.8 µM and the LC50 [34] was > 100 µM. For the same compound, the TGI ([34]; read-out: Log TGI (converted)) was > 100 µM, the GI50 [35] was 27.5 µM and the LC50 [35] was > 100 µM. The TGI ([35]; read-out: Log TGI (converted)) was > 100 µM, the GI50 [36] was 27.5 µM and the LC50 [36] was > 100 µM. The TGI ([36]; read-out: Log TGI (converted)) was 87.1 µM, the GI50 [37] was 29.5 µM and the CC50 [37, 44] was > 100 µM. For the same compound, the TGI ([37]; read-out: Log TGI (converted)) was > 100 µM, the GI50 [38] was 29.5 µM and the CC50 [38, 44] was > 100 µM. The TGI ([38]; read-out: Log TGI (converted)) was > 100 µM, the GI50 [39] was > 100 µM and the CC50 [39, 44] was 22.4 µM. For the same compound, the TGI ([39]; read-out: Log TGI (converted)) was 91.2 µM, the GI50 [40] was 0.457 µM and the LC50 [40] was 34.7 µM. The TGI ([40]; read-out: Log TGI (converted)) was 12 µM, the GI50 [41] was 22.4 µM and the LC50 (concentration killing 50% of cells) [41] was > 100 µM. For the same compound, the TGI ([41]; read-out: Log TGI (converted)) was > 100 µM, the GI50 [42] was 0.617 µM and the LC50 [42] was > 100 µM. The TGI ([42]; read-out: Log TGI (converted)) was 11.7 µM, the GI50 [43] was 21.9 µM and the CC50 [43, 44] was > 100 µM. It also gave a TGI ([43]; read-out: Log TGI (converted)) of 70.8 µM.
